Reference: article PMC4574835 (British Journal of Clinical Pharmacology, 2015)

Tests used:
[1] = tested on: viral strains harboring major integrase resistance mutations selected for by raltegravir and elvitegravir; conditions: in vitro; mutations selected for by RAL and EVG; cited from earlier work
[2] = Exploratory PK-PD relationship, safety endpoints; format: in vivo, human; conditions: AUC(0-τ), Cmax and Cτ; except serum creatinine and CRCL
Method in brief: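 This was an exploratory graphical analysis in phase 2b/3 treatment-naive patients. Individual predicted steady-state Cτ, Cmax and AUC(0-τ) came from the final population model, using actual doses and assuming no inter-occasion variability. They were plotted against change from baseline in serum creatinine, creatinine clearance, urine albumin:creatinine ratio, ALT and total bilirubin, both as maximal change over 48 weeks and as change at week 48.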

[3] = Individual predicted steady-state PK parameters; format: in vivo, human; conditions: for Tmax / AUC / Cmax: human, plasma, oral; for AUC: AUC(0-τ); for AUC / Cmax / Cτ: steady state
Method in brief: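 Individual parameters were empirical Bayes estimates from the final population model, using each subject's actual dose after repeat dosing. AUC(0-τ) was Dose/([CL/F_i]/F). Cmax, tmax and Cτ came from simulated steady-state concentration–time profiles using individual parameters, assuming no inter-occasion variability and zero residual variability. Summary statistics were computed.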

[4] = tested on: organic cation transporter, OCT2; conditions: cited from earlier work
Population PK model = format: in vivo, human
[5] = 10 mg, ING111521, 10 mg once daily, geometric mean (95% CI)
[6] = 10 mg, SPRING-1, 10 mg once daily, geometric mean (95% CI)
[7] = 50 mg, ING111521, 50 mg once daily, geometric mean (95% CI)
[8] = 50 mg, SPRING-2, 50 mg once daily, geometric mean (95% CI)
[9] = NONMEM point estimate, inter-individual variability
[10] = NONMEM point estimate, listed as DTG

C[C@@H]1CCO[C@H]2Cn3cc(C(=O)NCc4ccc(F)cc4F)c(=O)c(O)c3C(=O)N12 [dolutegravir, Dolutegravir]
Activity against viral strains harboring major integrase resistance mutations [1]: retains activity
Relationship between DTG exposure and the safety endpoints [2]: No relationship
Tmax [3]: ~2 h
Tmax ([3]; 10 mg): 1.66 h
AUC [3, 5]: 9330 ng·h/mL
AUC [3, 6]: 14300 ng·h/mL
Cmax [3, 5]: 691 ng/mL
Cmax [3, 6]: 957 ng/mL
Tmax ([3]; 50 mg): 1.94 h
AUC [3, 7]: 41300 ng·h/mL
AUC ([3]; 50 mg, SPRING-1, 50 mg once daily, geometric mean (95% CI)): 53800 ng·h/mL
AUC [3, 8]: 53600 ng·h/mL
Cmax [3, 7]: 2940 ng/mL
Cmax [3, 8]: 3690 ng/mL
Cτ ([3]; 50 mg once daily, three studies pooled (n = 449), geometric mean): 1.11 µg ml^–1
Cτ ([3]; ING111521, 10 mg once daily, geometric mean (95% CI)): 0.168 (0.136, 0.208) µg ml^–1
Cτ ([3]; ING111521, 50 mg once daily, geometric mean (95% CI)): 0.785 (0.689, 0.895) µg ml^–1
Cτ ([3]; SPRING-1, 10 mg once daily, geometric mean (95% CI)): 0.311 (0.281, 0.345) µg ml^–1
Cτ ([3]; SPRING-1, 25 mg once daily, geometric mean (95% CI)): 0.530 (0.462, 0.609) µg ml^–1
Cτ ([3]; SPRING-1, 50 mg once daily, geometric mean (95% CI)): 1.17 (1.04, 1.33) µg ml^–1
Cτ ([3]; SPRING-2, 50 mg once daily, geometric mean (95% CI)): 1.10 (1.05, 1.15) µg ml^–1
Inhibition of OCT2 [4]: known to inhibit
ALAG (absorption lag-time) (Population PK model; NONMEM point estimate): 0.263 h
ka (absorption rate constant) (Population PK model; NONMEM point estimate): 2.24 h^–1
F ∼ 10 mg (Population PK model; NONMEM point estimate, factor on F for 10 mg dose): 1.24
F ∼ GENDER (Population PK model; NONMEM point estimate, factor on F for females): 1.21
ω^2V (variance of random effect of V/F) (Population PK model; [9]): 0.0188
ω^2ka (variance of random effect of ka) (Population PK model; [9]): 0.224
ALAG (absorption lag-time) (Population PK model; [10]): 0.263 (0.0942, 0.432) h
ka (absorption rate constant) (Population PK model; [10]): 2.24 (1.56, 2.92) h^–1
V/F ∼ WT (Population PK model; NONMEM point estimate, power coefficient (WT/70)): 0.768
σ^2prop (proportional residual error) (Population PK model; NONMEM point estimate, residual variability): 0.0704
CL/F range over age in analysis population (Population PK model; age 18–68 years): 0.772–0.998 l h^–1
ALAG (Population PK model; bootstrap median, 1000 runs): 0.262 h
CL/F (Population PK model; bootstrap median, 1000 runs): 0.901 l h^–1
F ∼ 10 mg (Population PK model; bootstrap median, 1000 runs): 1.24
F ∼ GENDER (Population PK model; bootstrap median, 1000 runs): 1.21
V/F (Population PK model; bootstrap median, 1000 runs): 17.4 L
V/F ∼ WT (Population PK model; bootstrap median, 1000 runs): 0.774
ka (Population PK model; bootstrap median, 1000 runs): 2.21 h^–1
σ^2prop (Population PK model; bootstrap median, 1000 runs): 0.0698
ω^2CL (Population PK model; bootstrap median, 1000 runs): 0.0539
ω^2V (Population PK model; bootstrap median, 1000 runs): 0.0182
ω^2ka (Population PK model; bootstrap median, 1000 runs): 0.217
Increase in CL/F for study ING111521 (Population PK model; compared with SPRING-1 and SPRING-2): 35%
Oral bioavailability (F) higher in female subjects (Population PK model; compared with males, mean): 21%
Vd/F (Population PK model; human, plasma, oral): 17.4 L
Apparent clearance higher in current smokers (Population PK model; vs non-current smokers, mean): 16%
CL/F range over weights in analysis population (Population PK model; weight 39–135 kg): 0.697–1.20 l h^–1
V/F range over weights in analysis population (Population PK model; weight 39–135 kg): 11.1 to 28.8 L
